Results as given in ChEMBL document CHEMBL3853334, “Brain penetrant liver X receptor (LXR) modulators based on a 2,4,5,6-tetrahydropyrrolo[3,4-c]pyrazole core” (Bioorg Med Chem Lett, 2016).

Columns and labels:
[1] = Half life in rat liver microsomes; type: ADME
[2] = Half life in human liver microsomes; type: ADME
Cytochrome P450 2C9 = Cytochrome P450 2C9 (Homo sapiens, UniProt P11712); test: Inhibition of CYP2C9 (unknown origin)
Cytochrome P450 3A4 = Cytochrome P450 3A4 (Homo sapiens, UniProt P08684); test: Inhibition of CYP3A4 (unknown origin)
Chain of Cytochrome P450 3A4 (P08684 whole entry): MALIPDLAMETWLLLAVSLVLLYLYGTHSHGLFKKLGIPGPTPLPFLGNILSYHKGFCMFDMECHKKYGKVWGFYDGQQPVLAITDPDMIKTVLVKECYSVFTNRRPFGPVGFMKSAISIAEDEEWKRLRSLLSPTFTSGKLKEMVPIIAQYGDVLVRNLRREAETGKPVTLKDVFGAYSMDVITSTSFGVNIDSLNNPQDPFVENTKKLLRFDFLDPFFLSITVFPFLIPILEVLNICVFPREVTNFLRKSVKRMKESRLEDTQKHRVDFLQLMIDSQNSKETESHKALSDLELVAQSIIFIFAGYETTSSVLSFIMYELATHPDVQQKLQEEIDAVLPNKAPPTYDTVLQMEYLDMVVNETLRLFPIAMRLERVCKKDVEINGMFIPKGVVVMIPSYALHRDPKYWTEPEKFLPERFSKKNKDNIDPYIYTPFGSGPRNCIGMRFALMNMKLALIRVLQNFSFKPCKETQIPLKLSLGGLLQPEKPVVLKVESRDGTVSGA

Cytochrome P450 2D6 = Cytochrome P450 2D6 (Homo sapiens, UniProt P10635); test: Inhibition of CYP2D6 (unknown origin)
Chain of Cytochrome P450 2D6 (P10635 whole entry): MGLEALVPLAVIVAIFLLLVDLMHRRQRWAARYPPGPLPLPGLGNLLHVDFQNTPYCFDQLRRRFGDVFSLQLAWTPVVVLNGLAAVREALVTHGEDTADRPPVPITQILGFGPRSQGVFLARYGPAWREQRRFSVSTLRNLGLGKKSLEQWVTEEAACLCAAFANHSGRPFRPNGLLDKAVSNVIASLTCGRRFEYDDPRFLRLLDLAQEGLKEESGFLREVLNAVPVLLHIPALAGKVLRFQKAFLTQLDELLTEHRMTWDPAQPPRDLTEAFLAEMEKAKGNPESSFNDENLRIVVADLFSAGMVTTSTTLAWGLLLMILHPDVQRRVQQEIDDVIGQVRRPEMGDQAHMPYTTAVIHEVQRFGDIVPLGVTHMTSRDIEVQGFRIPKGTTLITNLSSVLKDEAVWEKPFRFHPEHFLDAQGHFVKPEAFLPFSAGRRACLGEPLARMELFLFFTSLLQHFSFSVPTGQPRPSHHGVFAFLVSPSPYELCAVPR

[3] = Half life in mouse liver microsomes; type: ADME
[4] = Drug uptake in wild type C57BL mouse brain at 3 mg/kg, po measured after 4 hrs; type: ADME, organism-based; conditions: read-out: Drug uptake
Outline: (§1)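 Wild-type C57BL mice, single oral dose of 1 or 3 mg/kg. Plasma and brain drug levels were measured 4 h post-dose, and brain ABCA1 mRNA induction was compared with vehicle control.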

[5] = Plasma concentration in wild type C57BL mouse at 3 mg/kg, po measured after 4 hrs; type: ADME, organism-based; outline: as §1
[6] = Drug uptake in Sprague-Dawley rat brain at 5 mg/kg, po measured after 4 hrs; type: ADME, organism-based; conditions: read-out: Drug uptake
Outline: (§2)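 Male Sprague–Dawley rats, single oral dose of 5 mg/kg. Plasma and brain drug levels, plus brain ABCA1 mRNA, were measured 4 h after dosing.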

[7] = Plasma concentration in Sprague-Dawley rat at 5 mg/kg, po measured after 4 hrs; type: ADME, organism-based; outline: as §2
[8] = Drug uptake in Sprague-Dawley rat brain at 1 mg/kg qd administered via oral gavage for 5 days measured 4 hrs post last dose; type: ADME, organism-based; conditions: read-out: Drug uptake
Outline: (§3)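 Sprague–Dawley rats, oral dosing once daily for 5 days at 1, 3 or 10 mg/kg/day, with a reference LXR agonist at 30 mg/kg in the same study. Drug levels were measured in plasma and brain. Brain ABCA1 mRNA was also measured, along with Aβ1–40 and Aβ1–42 in cerebrum and CSF.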

[9] = Drug uptake in Sprague-Dawley rat brain at 3 mg/kg qd administered via oral gavage for 5 days measured 4 hrs post last dose; type: ADME, organism-based; conditions: read-out: Drug uptake; outline: as §3
[10] = Drug uptake in Sprague-Dawley rat brain at 10 mg/kg qd administered via oral gavage for 5 days measured 4 hrs post last dose; type: ADME, organism-based; conditions: read-out: Drug uptake; outline: as §3
[11] = Plasma concentration in Sprague-Dawley rat at 3 mg/kg qd administered via oral gavage for 5 days measured 4 hrs post last dose; type: ADME, organism-based; outline: as §3
[12] = Plasma concentration in Sprague-Dawley rat at 1 mg/kg qd administered via oral gavage for 5 days measured 4 hrs post last dose; type: ADME, organism-based; outline: as §3
[13] = Plasma concentration in Sprague-Dawley rat at 10 mg/kg qd administered via oral gavage for 5 days measured 4 hrs post last dose; type: ADME, organism-based; outline: as §3
[14] = Plasma concentration in wild type C57BL mouse at 1 mg/kg, po measured after 4 hrs; type: ADME, organism-based; outline: as §1
[15] = Drug uptake in wild type C57BL mouse brain at 1 mg/kg, po measured after 4 hrs; type: ADME, organism-based; conditions: read-out: Drug uptake; outline: as §1
[16] = Drug uptake in Sprague-Dawley rat brain at 30 mg/kg qd administered via oral gavage for 5 days measured 4 hrs post last dose; type: ADME, organism-based; conditions: read-out: Drug uptake; outline: as §3
[17] = Plasma concentration in Sprague-Dawley rat at 30 mg/kg qd administered via oral gavage for 5 days measured 4 hrs post last dose; type: ADME, organism-based; outline: as §3
Rattus norvegicus = test: Induction of ABCA1 mRNA expression in Sprague-Dawley rat brain at 30 mg/kg qd administered via oral gavage for 5 days measured 4 hrs post last dose relative to control; type: functional
[18] = Drug uptake in wild type C57BL mouse brain at 30 mg/kg, po measured after 4 hrs; type: ADME, organism-based; conditions: read-out: Drug uptake
[19] = Plasma concentration in wild type C57BL mouse at 30 mg/kg, po measured after 4 hrs; type: ADME, organism-based

Chain of Cytochrome P450 2C9 (P11712 whole entry): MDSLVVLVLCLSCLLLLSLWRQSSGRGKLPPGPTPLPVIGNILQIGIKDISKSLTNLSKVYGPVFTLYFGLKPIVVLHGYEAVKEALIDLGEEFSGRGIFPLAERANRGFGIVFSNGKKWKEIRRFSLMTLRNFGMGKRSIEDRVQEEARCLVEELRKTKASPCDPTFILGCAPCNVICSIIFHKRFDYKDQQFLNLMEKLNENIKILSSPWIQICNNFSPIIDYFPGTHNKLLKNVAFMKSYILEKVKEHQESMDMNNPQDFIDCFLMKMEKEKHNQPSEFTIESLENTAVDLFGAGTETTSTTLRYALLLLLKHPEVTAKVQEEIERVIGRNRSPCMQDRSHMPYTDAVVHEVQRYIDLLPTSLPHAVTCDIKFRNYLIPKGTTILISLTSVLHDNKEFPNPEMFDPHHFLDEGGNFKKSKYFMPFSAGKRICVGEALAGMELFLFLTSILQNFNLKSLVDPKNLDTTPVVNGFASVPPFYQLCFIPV

half-life [1] [h]	half-life [2] [h]	IC50 (Cytochrome P450 2C9) [µM]	IC50 (Cytochrome P450 3A4) [µM]	IC50 (Cytochrome P450 2D6) [µM]	half-life [3] [h]	Structure (SMILES)	other results
1.15	0.717	–	–	–	–	CC(C)[C@@H]1CN(c2ccc(CO)c(S(C)(=O)=O)c2)CCN1c1ncc(CO)c(C(F)(F)F)n1	–
> 1	> 1	1.44	2.5	27	–	COc1ncnc(N2Cc3cn(-c4cccc(S(C)(=O)=O)c4)nc3[C@H]2C(C)C)c1F	–
> 1	> 1	5.63	> 30	> 30	> 1	COc1cc(N2Cc3cn(-c4cccc(S(C)(=O)=O)c4)nc3[C@H]2C(C)C)ccn1	–
–	> 1	6.62	12.9	5.37	–	COc1cc(N2Cc3cn(-c4cccc(S(C)(=O)=O)c4)nc3[C@H]2C(C)C)nc(C)n1	–
3.12	> 1	0.373	3.05	–	–	CC(C)[C@@H]1c2nn(-c3cccc(S(C)(=O)=O)c3)cc2CN1c1ncc(CO)c(C(F)(F)F)n1	–
> 1	> 1	1.87	12.8	20.9	> 1	CC(C)[C@@H]1c2nn(-c3cccc(S(C)(=O)=O)c3)cc2CN1c1ccnc(C(F)(F)F)n1	concentration at 4 h [4]: 3150 nM; concentration at 4 h [5]: 2890 nM; concentration at 4 h [6]: 2060 nM; concentration at 4 h [7]: 1740 nM
> 1	> 1	8.3	> 30	7.8	1.1	COc1cc(N2Cc3cn(-c4cccc(S(C)(=O)=O)c4)nc3[C@H]2C(C)(C)C)ccn1	concentration at 4 h [4]: 1020 nM; concentration at 4 h [5]: 1080 nM; concentration at 4 h [8]: 641 nM; concentration at 4 h [9]: 1560 nM; concentration at 4 h [6]: 2280 nM; concentration at 4 h [10]: 5040 nM; concentration at 4 h [11]: 463 nM; concentration at 4 h [12]: 187 nM; concentration at 4 h [13]: 1570 nM; concentration at 4 h [7]: 1220 nM
> 1	> 1	5.75	–	24.2	> 1	COc1nc(C)cc(N2Cc3cn(-c4cccc(S(C)(=O)=O)c4)nc3[C@H]2C(C)C)n1	concentration at 4 h [14]: 2 nM
> 1	> 1	2.11	> 30	25.7	> 1	CC(C)[C@@H]1c2nn(-c3cccc(S(C)(=O)=O)c3)cc2CN1c1nccc(C(F)(F)F)n1	–
> 1	> 1	5.21	> 30	> 30	0.833	CC(C)[C@@H]1c2nn(-c3cccc(S(C)(=O)=O)c3)cc2CN1c1cc(C(F)(F)F)ncn1	–
> 1	> 1	0.858	15.4	12.7	–	COc1ncc(F)c(N2Cc3cn(-c4cccc(S(C)(=O)=O)c4)nc3[C@H]2C(C)C)n1	concentration at 4 h [14]: 50 nM
–	–	3.81	> 30	25.7	> 0.367	COc1cc(N2Cc3cn(-c4cccc(S(C)(=O)=O)c4)nc3[C@H]2C(C)C)cc(C)n1	–
> 1	> 1	0.493	7.7	7.75	–	CC(C)[C@@H]1c2nn(-c3ccc(CO)c(S(C)(=O)=O)c3)cc2CN1c1ncc(CO)c(C(F)(F)F)n1	–
> 1	> 1	5.04	21.1	15.8	> 1	Cc1nc(N2Cc3cn(-c4cccc(S(C)(=O)=O)c4)nc3[C@H]2C(C)C)cc(C(F)(F)F)n1	concentration at 4 h [15]: 212 nM; concentration at 4 h [14]: 143 nM; concentration at 4 h [6]: 825 nM; concentration at 4 h [7]: 423 nM
–	–	–	–	–	–	O=S(=O)(c1ccccc1)N(CC(F)(F)F)c1ccc(C(O)(C(F)(F)F)C(F)(F)F)cc1 [T091317]	concentration at 4 h [16]: 5360 nM; concentration at 4 h [17]: 2800 nM; fold change (FC) (Rattus norvegicus): 5; concentration at 4 h [18]: 8050 nM; concentration at 4 h [19]: 3770 nM
